This is an account of results in article PMC7188312 (Nature, 2019).

For one data set, the system named is K. pneumoniae. The conditions noted are these: cited from earlier work.
In the next data set the test system is E. coli. Particulars: cited from earlier work.
For data set [1], the system named is Salmonella Typhimurium LT2 ATCC 19585. The experiment in a line: MIC, microbroth dilution, anaerobic. The format is cell-based. Particulars: Salmonella enterica, ATCC19585|TYPHIMURIUM
The subject of data set [2] is Enterobacter cloacae ATCC 13047. Description: MIC, microbroth dilution, anaerobic. The conditions noted are these: ATCC13047. Format: cell-based.
Data set [3] in a line: Cytotoxicity, microplate Alamar Blue assay. The format is cell-based. Particulars: human. A digest of the protocol: (§1)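 FaDu, HepG2 and HEK293-RFP cells were grown in Eagle's MEM with 10% FBS at 37°C, 5% CO2. Cells were seeded in exponential growth, and after 24 h the medium was replaced with fresh medium holding 2-fold serial dilutions of test compound made in water. After 72 h, resazurin was added to a final 0.15 mM. […] was read 3 h later. Biological replicates.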
In general terms: Alamar Blue is a resazurin reagent that responds to reducing activity.

Data set [4] deals with Klebsiella pneumoniae ATCC 700603. Description: MIC, microbroth dilution. Format: cell-based. (In general: In broth dilution the organism is exposed to a series of concentrations in liquid medium.)
Data set [5] concerns Bacteroides fragilis ATCC 25285. The experiment in a line: MIC, microbroth dilution, anaerobic. The format is cell-based. The conditions noted are these: ATCC25285.
Data set [6] has as its system Proteus mirabilis KLE 2600. Description: MIC, microbroth dilution, anaerobic. Format: cell-based. The conditions noted are these: KLE2600.
For data set [7], the system named is Bacteroides caccae KLE 2423. The experiment in a line: MIC, microbroth dilution, anaerobic. The format is cell-based. The conditions noted are these: KLE2423.
The subject of data set [8] is Faecalibacterium prausnitzii KLE 2243. Description: MIC, microbroth dilution, anaerobic. Format: cell-based. Particulars: KLE2243.
In data set [9] the test system is Acinetobacter baumannii ATCC 17978. Description: MIC, microbroth dilution. Format: cell-based. The conditions noted are these: ATCC17978.
A further data set has as its system E. coli AR350 (mcr-1). Description: MIC, microbroth dilution. Format: cell-based. Particulars: Escherichia coli.
Data set [10] in a line: Cytotoxicity, microplate Alamar Blue assay. The format is cell-based. Particulars: human, FaDu pharynx squamous cell carcinoma cells (ATCC HTB-43). The method, boiled down: as §1
Data set [11] concerns Stenotrophomonas maltophilia KLE 11416. Description: MIC, microbroth dilution, anaerobic. Format: cell-based. Particulars: KLE11416.
Data set [12] concerns Pseudomonas aeruginosa PAO1. The experiment in a line: MIC, microbroth dilution. Format: cell-based.
A short description of data set [13]: Cytotoxicity, microplate Alamar Blue assay. The format is cell-based. The conditions noted are these: human, HepG2 liver hepatocellular carcinoma cells (ATCC HB-8065). The method, boiled down:
as §1

Data set [14] relates to P. aeruginosa pmrB 523C>T. The experiment in a line: MIC, microbroth dilution. The conditions noted are these: Pseudomonas aeruginosa. The format is cell-based.
Data set [15] deals with Haemophilus parainfluenzae KLE 2367. The experiment in a line: MIC, microbroth dilution, anaerobic. The format is cell-based. Particulars: KLE2367.
For data set [16], the system named is K. pneumoniae clinical isolates. The experiment in a line: microbe, parasite or virus in culture. The conditions noted are these: Klebsiella pneumoniae, K. pneumoniae ESBL JMI 1052654. The format is cell-based.
Data set [17] has as its system E. coli clinical isolates. The experiment in a line: microbe, parasite or virus in culture. Format: cell-based. Particulars: Escherichia coli, E. coli ESBL JMI 1043856.
Data set [18] deals with Mycobacterium tuberculosis mc^26020. The experiment in a line: MIC, resazurin. The format is cell-based.
The test system of data set [19] is Bacteroides xylanisolvens KLE 2253. The experiment in a line: MIC, microbroth dilution, anaerobic. Format: cell-based. Particulars: KLE2253.
The target of the next data set is WT BAM (BamA of BAM) (Escherichia coli, UniProt P0A940). Description: Isothermal Titration Calorimetry. The conditions noted are these: same concentration range as darobactin. The format is binding, E. coli. The method, boiled down:
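BAM was expressed with 0.5 mM IPTG for 3 h, extracted from membranes in DDM and Ni-NTA purified. ITC ran at 25°C in duplicate: 20 μM BAM in 1xPBS with 0.05% DDM in the cell, 200 μM ligand in the syringe, 20 injections 300 s apart, stirring at 300 rpm. Ligand-into-buffer heats were measured as a control. Data were fitted to an independent binding model.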
In general terms: Isothermal titration calorimetry measures the heat released or taken up as one component is titrated into another.

The target in a further data set is BAM complex, wild type (Escherichia coli, UniProt P0A940). The experiment in a line: BAM folding assay. Format: biochemical, E. coli. Particulars: WT BAM-nanodiscs, increasing concentrations.
Data set [20] concerns the target BAM complex (BamABCDE), wild type (E. coli) (UniProt P0A940). Description: ITC.
The next data set deals with E. coli MG1655. The experiment in a line: LPS binding assay. The format is cell-based. Particulars: LPS from E. coli O55:B5, 0.5–100 μg ml^−1. The method, boiled down:
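Microbroth dilution: E. coli MG1655 at OD600 0.001 in cation-adjusted MHIIB was added to wells holding purified E. coli O55:B5 LPS (0.5–100 μg ml−1) plus serially diluted test compound or polymyxin B. Plates were incubated overnight at 37°C. The growth-inhibiting concentration was read by eye, with and without LPS.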

≈ marks a conversion by molar mass, not a printed value.

For the molecule `NC(N)=NC(=O)CC(Nc1nc(N=C(N)N)nc(NC2CCC(NC(=O)Cn3nnc(-c4ccc(F)cc4)n3)CC2)n1)C1CC1` (centres unmarked) [MRL-494], the MIC was 62 µg/mL (≈ 99.6 µM) in the data set on K. pneumoniae and 15 µg/mL (≈ 24.1 µM) in the data set on E. coli.

Turning to `CC1(C)S[C@@H]2[C@H](NC(=O)[C@H](N)c3ccccc3)C(=O)N2[C@H]1C(=O)O` [ampicillin], the MIC is 2 µg/mL (≈ 5.72 µM) in data set [1]; above 128 µg/mL in data set [2]; 128 µg/mL (≈ 366 µM) in data set [4] (ATCC700603); above 128 µg/mL in [4] (ATCC700603, K. pneumoniae ATCC700603 (SHV-18)); 128 µg/mL (≈ 366 µM) in data set [5]; above 128 µg/mL in data set [6]. In addition, the MIC is 2 µg/mL (≈ 5.72 µM) in data set [7]; 64 µg/mL (≈ 183 µM) in [8]; 64 µg/mL (≈ 183 µM) in data set [9]; above 128 µg/mL against E. coli AR350 (mcr-1); above 128 µg/mL in data set [11]; above 128 µg/mL in data set [12]. Moreover, the MIC in [14] was above 128 µg/mL; in data set [15], 128 µg/mL (≈ 366 µM); in data set [16], above 128 µg/mL; in data set [17], above 128 µg/mL; in [18], 16 µg/mL (≈ 45.8 µM); in [19] it was 1 µg/mL (≈ 2.86 µM). In addition, the IC50 at 72 h in [3], in [10] and in data set [13] was above 128 µg/mL each time.

WNWSKSF: the “binding to BAM by ITC” value on WT BAM (BamA of BAM) is recorded as “no binding”. The “inhibition of BAM-ND activity” value is on record as “only minimal effects” against BAM complex, wild type and “no inhibitory activity” at BAM complex, wild type (listed as linear peptide).

darobactin (peptide): in data set [20], the Kd (usually the equilibrium constant for the complex coming apart) stood at 1200 nM and the dH is -25 kcal/mol.

polymyxin B: the “effect of added purified LPS on antibiotic activity (MIC)” value with E. coli MG1655 is listed as “antagonized polymyxin activity”.
